The target of the assay is M17 leucyl aminopeptidase (Plasmodium falciparum 3D7). The assay can be described thus: Inhibition of P. falciparum M17 aminopeptidase – biochemical, QFRET, counter-screen for PfM18AAP inhibitor project, dose response (AID 588679). The following applies: recombinant PfM17LAP, H-Leu-NHMec fluorogenic cleavage. The method in brief:
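System: purified recombinant Plasmodium falciparum M17 leucine aminopeptidase; Also added: H-Leu-NHMec, 0.1 mM; Compound dosing: 10 doses, top 100 µM; Times: 90 min reaction, room temperature; Measured by: fluorescence, ex 370 nm, em 460 nm; Read-out: percent inhibition normalized to controls, IC50 from logistic fit; Benchmarks: full-reaction wells and enzyme-free background wells; Replicates: triplicate.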

57 compounds from PubChem BioAssay AID588679 (Southern Research Specialized Biocontainment Screening …, 2011) can be followed below.

The source made the active and inactive calls.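 How the source made its calls: active means inhibition of 30% or more at any tested concentration; inactive means the rest.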

With `CCC(C)c1ccc(N)c(O)c1` (configuration not stated), the IC50 was 37.6 µM.

Consider `Nc1cc(C(=O)c2ccccc2)ccc1O`, for which the half-maximal inhibitory concentration (IC50) is 31.4 µM.

With `COc1ccc(-c2csc(-c3ccccc3OC)n2)cc1OC`, the inhibition result (at 100 µM (top of the series)) was “inactive”.

Take `O=C1OCCN1CCc1nc(-c2ccc(O)c(O)c2)cs1`: the IC50 is 37 µM.

In the case of `Oc1ccc(CCNc2ccc3ccccc3c2)cc1O`, the concentration for half-maximal inhibition (IC50) was 39.7 µM.

In the case of `CCC(C)C(=O)Nc1ccccc1O` (configuration not stated), under “at 100 µM (top of the series)”, the inhibition result was “inactive”.

`COc1ccc2c(c1)C(=O)C(N)CC2` (configuration not stated): for the setting “at 100 µM (top of the series)”, the inhibition entry is “inactive”.

For `Cc1c(OCc2ccccc2)c(=O)ccn1CCNc1c2ccccc2nc2ccccc12`, the inhibition entry (at 100 µM (top of the series)) is “inactive”.

Regarding `COc1ccc(CCNc2ccc3ccccc3c2)cc1OC`, where the note is “at 100 µM (top of the series)”, the inhibition result was “inactive”.

Regarding `Oc1ccc(CCNc2cncc3ccccc23)cc1O`, the IC50 is 26.6 µM.

On to `CCC(C)C(=O)Nc1ccccc1N` (configuration not stated), for which, for the setting “at 100 µM (top of the series)”, the inhibition result was “inactive”.

`Oc1ccc(CCCNc2c3ccccc3nc3ccccc23)cc1O`: for the setting “at 100 µM (top of the series)”, the inhibition entry was “inactive”.

For the compound `Oc1ccc(-c2csc(Cc3cc4ccccc4[nH]3)n2)cc1O`, the IC50 is 22 µM.

`O=C1c2ccc3c4c(ccc(c24)C(=O)N1O)CC3`: for the setting “at 100 µM (top of the series)”, the inhibition result is “inactive”.

Consider `Oc1ccc(CCNc2cccc3ccccc23)cc1O`, for which the IC50 is 26.9 µM.

For the compound `O=C(O)CCCCNc1c2ccccc2nc2ccccc12`, the inhibition entry (at 50 µM (top of the series)) is “inactive”.

Regarding `O=C(c1ccco1)N1CCN(Cc2cc(=O)c(O)co2)CC1`, the inhibition entry (at 100 µM (top of the series)) is “inactive”.

For the compound `Cc1c(O)c(=O)ccn1CCNc1c2ccccc2nc2ccccc12`, for the setting “at 100 µM (top of the series)”, the inhibition result was “inactive”.

For `COc1ccc(CCN(C)CCc2ccccc2)cc1OC`, under “at 100 µM (top of the series)”, the inhibition result is “inactive”.

With `COc1ccc(CC(=O)O)cc1OC`, the inhibition result (at 100 µM (top of the series)) was “inactive”.

Consider `O=c1cc(CN2CCN(Cc3ccccc3)CC2)c2ccc(O)c(O)c2o1`, for which the IC50 was 94 µM.

In the case of `Oc1ccc(CCNc2c3c(nc4ccccc24)CCCC3)cc1O`, the IC50 was 61.8 µM.

For `COc1ccc(CCNc2ccncc2)cc1OC`, for the setting “at 100 µM (top of the series)”, the inhibition entry is “inactive”.

As for `COc1cccc(CCNc2c3ccccc3nc3ccccc23)c1`, under “at 100 µM (top of the series)”, the inhibition entry was “inactive”.

As for `COc1ccc(CCNc2ccnc3ccccc23)cc1OC`, the inhibition result (at 100 µM (top of the series)) is “inactive”.

As for `COc1ccc(CCCNc2c3ccccc3nc3ccccc23)cc1OC`, the inhibition result (at 100 µM (top of the series)) was “inactive”.

Consider `Cc1c(-c2ccccc2)[nH]c(-c2ccc(O)c(O)c2)[n+]1O`, for which the IC50 is 69.2 µM.

Consider `COc1ccc(CCNc2cncc3ccccc23)cc1OC`, for which the inhibition entry (at 100 µM (top of the series)) is “inactive”.

On to `Oc1ccc(CCNc2c3ccccc3nc3ccccc23)cc1`, for which the inhibition result (at 100 µM (top of the series)) is “inactive”.

In the case of `COc1ccc(-c2nc(-c3ccccc3)c(-c3ccccc3)[nH]2)cc1OC`, the inhibition result (at 100 µM (top of the series)) was “inactive”.

As for `CC(C)(C)C(=O)OCc1nc(-c2ccc(O)c(O)c2)cs1`, the IC50 was 29.4 µM.

`COc1ccc(CCNc2cccc3ccccc23)cc1OC`: the inhibition result (at 100 µM (top of the series)) was “inactive”.

`COc1ccc(CCNC2CCN(C)CC2)cc1OC`: under “at 100 µM (top of the series)”, the inhibition entry is “inactive”.

On to `Oc1ccc(CCN2CCc3ccccc3C2)cc1O`, for which the IC50 was 58.6 µM.

Regarding `NCCNc1c2ccccc2nc2ccccc12`, the inhibition entry (at 100 µM (top of the series)) is “inactive”.

Turning to `O=C(O)CCCNc1c2ccccc2nc2ccccc12`, the inhibition entry (at 50 µM (top of the series)) was “inactive”.

For the compound `O=c1cc(CO)oc(CN2CCCCC2)c1O`, the inhibition result (at 100 µM (top of the series)) was “inactive”.

As to `COc1ccc(CNc2c3ccccc3nc3ccccc23)cc1OC`, for the setting “at 100 µM (top of the series)”, the inhibition result was “inactive”.

Turning to `COc1ccc(CCC(=O)O)cc1OC`, where the note is “at 100 µM (top of the series)”, the inhibition result is “inactive”.

Turning to `COc1ccc(CCN(C)c2ccnc3ccccc23)cc1OC`, the inhibition result (at 100 µM (top of the series)) was “inactive”.

As to `Oc1ccc(CCNC(c2ccccc2)c2ccccc2)cc1O`, the IC50 is 46.8 µM.

Turning to `NCc1cc2c3c(c(=O)oc2c(O)c1O)CCC3`, the inhibition result (at 100 µM (top of the series)) was “inactive”.

For `COc1ccc(CCNc2c3c(nc4ccccc24)CCCC3)cc1OC`, for the setting “at 100 µM (top of the series)”, the inhibition entry is “inactive”.

Turning to `COc1ccc(CCNC2CCN(Cc3ccccc3)CC2)cc1OC`, the inhibition entry (at 100 µM (top of the series)) is “inactive”.

For the compound `COc1ccc(CCN2CCN(C)CC2)cc1OC`, the inhibition entry (at 100 µM (top of the series)) was “inactive”.

`COc1ccc(CCN(C)c2ccncc2)cc1OC`: the inhibition result (at 100 µM (top of the series)) was “inactive”.

Take `COc1ccc(CCN2CCc3ccccc3C2)cc1OC`: the inhibition entry (at 100 µM (top of the series)) is “inactive”.

Take `O=c1ccc2cc(O)c(O)cc2o1`: the IC50 is 35.3 µM.

`COc1cccc(-c2nc(-c3ccc(OC)c(OC)c3)cs2)c1`: the inhibition result (at 100 µM (top of the series)) is “inactive”.

Regarding `COc1ccc(-c2csc(-c3ccccc3)n2)cc1OC`, the inhibition entry (at 100 µM (top of the series)) was “inactive”.

`Cc1nc(NCCc2ccc(O)c(O)c2)c2c3c(sc2n1)CCC3`: the IC50 was 25.3 µM.

With `O=S1(=O)c2ccccc2-c2cc(-c3nc(-c4ccc(O)c(O)c4)[nH]c3-c3ccccc3)ccc21`, the IC50 was 20 µM.

In the case of `CCOc1cccc(-c2nc(-c3ccc(O)c(O)c3)cs2)c1`, the IC50 was 23.5 µM.

For the compound `O=C(c1ccco1)N1CCN(Cc2cc(=O)c(O)c[nH]2)CC1`, for the setting “at 100 µM (top of the series)”, the inhibition entry was “inactive”.

For `Cc1ccc(-c2nc(-c3ccc(O)c(O)c3)cs2)cc1`, the 50% inhibitory concentration (IC50) was 21.1 µM.

Turning to `CN(CCc1ccc(O)c(O)c1)c1ccnc2ccccc12`, the IC50 is 18 µM.

`COc1ccc(CCNc2c3ccccc3nc3ccccc23)cc1OC`: the inhibition result (at 100 µM (top of the series)) was “inactive”.

By IC50 is commonly meant the point on the concentration scale where inhibition reaches its midpoint.
